We go through three compounds from ChEMBL document CHEMBL1125374, “Novel anticancer prodrugs of butyric acid. 2” (J Med Chem, 1992).

Data set [1] is described as follows: Lethal dose was determined. The settings on record: mouse. It is filed as toxicity. In outline:
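Acute toxicity in male and female BALB/c mice (3 experiments) and C57Bl mice (2 experiments), 6-8 weeks old, weighing 20 ± 0.5 g, in groups of 10. Each mouse got a single injection of 0.125-2.5 g/kg in propylene glycol, and LD50 was taken from mortality.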

Data set [2] concerns B16-F10. As to the kind of experiment: Inhibitory activity on growth of B16F10.9 melanoma cell line. The data set is classed as functional, cell-based. The note with it: Mus musculus. The method, boiled down: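 B16F10.9 melanoma cells (4 x 10^4) seeded in 35-mm dishes in RPMI/10% FCS at 37 °C, 5% CO2. Compound added 6 h after seeding. On day 4 cells detached in PBS with 1 mM EDTA and counted electronically. IC50 read from viable cell number vs log concentration.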

Data set [3] concerns B16-F10. As to the kind of experiment: Effect on appearance of B16F10.9 colonies in semisolid agar. The data set is classed as functional, cell-based. The settings on record: Mus musculus. In outline: (§1)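 B16F10.9 cells (10^3) plated in the upper layer of a 0.6 mL RPMI soft-agar bilayer. Lower layer: conditioned medium 40, FCS 10, horse serum 15, agar 0.5 (% v/v). Upper layer: FCS 20, horse serum 20, agar 0.36. Compound added to the upper layer. Aggregates of more than 20 cells scored as colonies by inverted microscope after 7 days.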

Data set [4] concerns B16-F10. Put plainly: Effect on metastases of B16F10.9 melanoma cells (intraperitoneally implanted) in B6C3F1/OLAC/HSD mice was observed after administration of 50 mg/kg dose. It is filed as functional, Mus musculus. The note with it: route intraperitoneal.
In data set [5] the test system is B16-F10. Put plainly: Effect on metastases of B16F10.9 melanoma cells (intravenously injected) in C57BL/6 mice was observed after administration of 25 mg/kg dose. The settings on record: route intraperitoneal.
Data set [6] has as its system B16-F10. As to the kind of experiment: Effect on metastases of B16F10.9 melanoma cells (intravenously injected) in C57BL/6 mice was observed after administration of 100 mg/kg dose. The settings on record: route intraperitoneal.
The test system of data set [7] is B16-F10. Put plainly: Effect on metastases of B16F10.9 melanoma cells (intravenously injected) in C57BL/6 mice was observed after administration of 25 mg/kg dose. The settings on record: route intraperitoneal. This is another data set of the same source.
In a further data set the test system is WEHI. Put plainly: Concentration required for 50% proliferation inhibition of myelomonocytic WEHI cell line. The settings on record: Mus musculus. The data set is classed as functional, cell-based. In outline: (§2)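 Cells grown in RPMI with 10% fetal calf serum and 2 mM glutamine at 37 °C, 5% CO2. HL-60 (human promyelocytic) and WEHI (murine myelomonocytic) cells exposed to a titration of compound for 24 h. [3H]thymidine pulsed at 1 µCi/well during the last 14 h. Acid-insoluble counts collected on glass-fibre filters. IC50 taken from percent incorporation vs log concentration. At least two independent experiments.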

Data set [8] has as its system B16-F10. Put plainly: Effect on metastases of B16F10.9 melanoma cells (intravenously injected) was observed after administration of 50 mg/kg dose. The settings on record: route intraperitoneal.
Data set [9] deals with B16-F10. As to the kind of experiment: Effect on metastases of B16F10.9 melanoma cells (intravenously injected) in C57BL/6 mice was observed after administration of 100 mg/kg dose. The note with it: route intraperitoneal. This is another data set of the same source.
Data set [10] concerns B16-F10. As to the kind of experiment: Effect on metastases of B16F10.9 melanoma cells (intravenously inoculated) in C57BL/6 mice was observed after administration of 12.5 mg/kg dose. The settings on record: route intravenous.
In data set [11] the test system is B16-F10. Put plainly: Effect on metastases of B16F10.9 melanoma cells (intravenously injected) in C57BL/6 mice was observed after administration of 12.5 mg/kg. The note with it: route intraperitoneal.
The next data set relates to HL-60. Put plainly: Concentration required for 50% proliferation inhibition of human promyelocytic HL-60 cell line. The data set is classed as functional, cell-based. In outline:
as §2

The subject of data set [12] is B16-F10. As to the kind of experiment: Effect on appearance of B16F10.9 colonies in semisolid agar at 1 mM. The data set is classed as functional, Mus musculus. The method, boiled down:
as §1

Molecules are shown by their SMILES.

What is called LD50 is the dose at which mortality reaches 50%. A lower LD50 goes with greater toxicity. Usually IC50 stands for the concentration needed to halve the response being measured. Read a low IC50 as greater potency in that assay. In data set [1], `CCCC(=O)OCOC(=O)C(C)(C)C` [AN-9] yielded an LD50 of 1360 mg/kg. Further, the IC50 in the data set on B16-F10 [2] was determined as 82 µM; with B16-F10 [3] it was 60 µM; in the data set on WEHI it was 75 µM; with HL-60 it was 49.5 µM. Besides, the “No. of lung lesions” value turned out to be 66.6 in the data set on B16-F10 [4], 72.38 in the data set with B16-F10 [7], 140 in the data set on B16-F10 [9] and 97.89 in the data set on B16-F10 [11]. Moreover, the Lung weight worked out at 0.135 g in the data set with B16-F10 [5], 0.269 g in the data set on B16-F10 [6], 0.0929 g in the data set on B16-F10 [8] and 0.1571 g with B16-F10 [10].

The compound `CCCC(=O)O` [BUTYRIC ACID] registered a Decrease with B16-F10 [12] of 22%. The IC50 came out at 933 µM with B16-F10 [2], 850 µM in the data set with WEHI and 1520 µM in the data set with HL-60.

With `O=P1(N(CCCl)CCCl)NCCCO1` (stereo not drawn) [CYCLOPHOSPHAMIDE ANHYDROUS], the “No. of lung lesions” value in the data set with B16-F10 [4] was determined as 56.38.
